Results reported in ChEMBL document CHEMBL1123990, “The in vitro dental plaque inhibitory properties of a series of N-[1-alkyl-4(1H)-pyridinylidene]alkylamines” (1988).
Converted amounts (≈) assume the structure as drawn.

Experiments:
Streptococcus sobrinus [1] = test: Plaque bactericidal index against Streptococcus sobrinus 6715-13 measured as chlorohexidine coefficient; type: functional
How it was run: (§1)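 Hydroxylapatite-grown plaques were exposed once daily for 2 min to varying concentrations of agent until the organisms were killed. The highest level tested was 0.2% w/v for 5 days. Tests were run in duplicate. PBI is the concentration (mM) × duration (min) × frequency (days) needed for plaque kill. CC is the chlorhexidine PBI divided by the test-agent PBI.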

Actinomyces viscosus [2] = test: Plaque bactericidal index against Actinomyces viscosus M-100 measured as chlorohexidine coefficient; type: functional; how it was run: as §1
Streptococcus sobrinus [3] = test: Chlorohexidine coefficient for Streptococcus sobrinus 6715-13; type: functional; how it was run: as §1
Actinomyces viscosus [4] = test: Chlorohexidine coefficient for Actinomyces viscosus M-100; type: functional; how it was run: as §1
Streptococcus sobrinus [5] = test: Minimal bactericidal concentration against Streptococcus sobrinus 6715-13; type: functional
How it was run: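 Plaques were grown on standardized ceramic hydroxylapatite plates and immersed once in agent for 30 min. They were rinsed with sterile distilled water, moved to fresh broth and incubated anaerobically at 37 °C. Kill meant no further culture acid production, no turbidity change, and no growth when 48-h post-treatment plaque samples were subcultured. Tests were run in duplicate.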

Streptococcus sobrinus [6] = test: Plaque bactericidal index against Streptococcus sobrinus 6715-13 measured as chlorohexidine coefficient; d=Not bactericidal at highest concentration tested (0.2% w/v, 2min, 5 days); type: functional, organism-based; how it was run: as §1
Actinomyces viscosus [7] = test: Plaque bactericidal index against Actinomyces viscosus M-100 measured as chlorohexidine coefficient; d=Not bactericidal at highest concentration tested (0.2% w/v, 2min, 5 days); type: functional, organism-based; how it was run: as §1
Actinomyces viscosus [8] = test: Plaque bactericidal index against Actinomyces viscosus 8A06; type: functional; how it was run: as §1
Streptococcus sanguinis [9] = test: Plaque bactericidal index against Streptococcus sanguis ATCC 10558; type: functional; how it was run: as §1
Streptococcus mitis [10] = test: Plaque bactericidal index against Streptococcus mitis 176-A1; type: functional; how it was run: as §1
Streptococcus mitis [11] = test: Plaque bactericidal index against Streptococcus mitis 90557; type: functional; how it was run: as §1
Streptococcus sanguinis [12] = test: Chlorohexidine coefficient for Streptococcus sanguis H7P; type: functional
How it was run: (§2)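 Plaques were grown on standardized ceramic hydroxylapatite plates and treated once daily for 2 min with varying concentrations until kill. They were then rinsed in sterile water and incubated in fresh broth at 37 °C anaerobically. Kill meant no acid production, no turbidity change, and no regrowth of 48-h post-treatment subcultures. Tests were run in duplicate. PBI = concn (mM) × min × days to kill; CC = chlorhexidine PBI ÷ test PBI.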

Streptococcus sanguinis [13] = test: Plaque bactericidal index against Streptococcus sanguis H7P; type: functional; how it was run: as §2
Streptococcus sobrinus [14] = test: Plaque bactericidal index against Streptococcus sobrinus SL-1; type: functional; how it was run: as §1
Streptococcus mutans [15] = test: Chlorohexidine coefficient for Streptococcus mutans GR-5; type: functional; how it was run: as §1
Actinomyces naeslundii [16] = test: Chlorohexidine coefficient for Actinomyces naeslundii 631; type: functional; how it was run: as §1
Actinomyces naeslundii [17] = test: Plaque bactericidal index against Actinomyces naeslundii 631; type: functional; how it was run: as §1
Actinomyces viscosus [18] = test: Chlorohexidine coefficient for Actinomyces viscosus 8A06; type: functional; how it was run: as §1
Streptococcus sanguinis [19] = test: Chlorohexidine coefficient for Streptococcus sanguis ATCC 10558; type: functional; how it was run: as §1
Streptococcus mutans [20] = test: Chlorohexidine coefficient for Streptococcus mutans IB1600; type: functional; how it was run: as §1
Actinomyces naeslundii [21] = test: Chlorohexidine coefficient for Actinomyces naeslundii B74; type: functional; how it was run: as §1
Streptococcus mitis [22] = test: Chlorohexidine coefficient for Streptococcus mitis 176-A1; type: functional; how it was run: as §1
Streptococcus sobrinus [23] = test: Plaque bactericidal index against Streptococcus sobrinus 6715-13; type: functional; how it was run: as §1
Streptococcus mutans [24] = test: Chlorohexidine coefficient for Streptococcus mutans FA-1; type: functional; how it was run: as §1
Actinomyces naeslundii [25] = test: Chlorohexidine coefficient for Actinomyces naeslundii N/9; type: functional; how it was run: as §1
Streptococcus mutans [26] = test: Plaque bactericidal index against Streptococcus mutans GR-5; type: functional; how it was run: as §1
Streptococcus sobrinus [27] = test: Chlorohexidine coefficient for Streptococcus sobrinus SL-1; type: functional; how it was run: as §1
Actinomyces viscosus [28] = test: Chlorohexidine coefficient for Actinomyces viscosus M-626; type: functional; how it was run: as §1
Actinomyces viscosus [29] = test: Plaque bactericidal index against Actinomyces viscosus 626; type: functional; how it was run: as §1
Streptococcus mutans [30] = test: Plaque bactericidal index against Streptococcus mutans OMZ-61; type: functional; how it was run: as §2
Actinomyces viscosus [31] = test: Chlorohexidine coefficient for Actinomyces viscosus T14V; type: functional; how it was run: as §1
Streptococcus mutans [32] = test: Plaque bactericidal index against Streptococcus mutans IB1600; type: functional; how it was run: as §1
Actinomyces naeslundii [33] = test: Chlorohexidine coefficient for Actinomyces naeslundii N/3; type: functional; how it was run: as §1
Streptococcus mutans [34] = test: Chlorohexidine coefficient for Streptococcus mutans OMZ-61; type: functional; how it was run: as §1
Streptococcus mitis [35] = test: Chlorohexidine coefficient for Streptococcus mitis 90557; type: functional; how it was run: as §1
Actinomyces viscosus [36] = test: Plaque bactericidal index against Actinomyces viscosus M-100; type: functional; how it was run: as §1
Actinomyces naeslundii [37] = test: Plaque bactericidal index against Actinomyces naeslundii B74; type: functional; how it was run: as §1
Streptococcus mutans [38] = test: Plaque bactericidal index against Streptococcus mutans FA-1; type: functional; how it was run: as §1
Actinomyces naeslundii [39] = test: Plaque bactericidal index against Actinomyces naeslundii N/9; type: functional; how it was run: as §1
Actinomyces naeslundii [40] = test: Plaque bactericidal index against Actinomyces naeslundii N/3; type: functional; how it was run: as §1

CCCCCCCCCCCCN=c1ccn(Cc2ccccc2)cc1.Cl
PBI (Streptococcus sobrinus [1]): 15.4 | PBI (Actinomyces viscosus [2]): 10.3 | CC (Streptococcus sobrinus [3]): 1.7 | CC (Actinomyces viscosus [4]): 1.9 | MBC (Streptococcus sobrinus [5]): 1290 µM

CCCCCCCCn1ccc(=NCCCCCC)cc1.Cl
PBI (Streptococcus sobrinus [1]): 4.6 | PBI (Actinomyces viscosus [2]): 3 | CC (Streptococcus sobrinus [3]): 5.6 | CC (Actinomyces viscosus [4]): 6.4 | MBC (Streptococcus sobrinus [5]): 310 µM

Br.CCCCCCCCn1ccc(=NCC(CC)CCCC)cc1 (stereo unspecified)
PBI (Streptococcus sobrinus [1]): 10 | PBI (Actinomyces viscosus [2]): 10 | CC (Streptococcus sobrinus [3]): 2.5 | CC (Actinomyces viscosus [4]): 1.9 | MBC (Streptococcus sobrinus [5]): 1250 µM

CCCCCCCCN=c1ccn(CCCCCCCCCCn2ccc(=NCCCCCCCC)cc2)cc1 [OCTENIDINE]
PBI (Streptococcus sobrinus [1]): 25.6 | PBI (Actinomyces viscosus [2]): 19.2 | CC (Streptococcus sobrinus [3]): 1 | CC (Actinomyces viscosus [4]): 1 | MBC (Streptococcus sobrinus [5]): 3200 µM (≈ 1760 µg/mL)

CCCCCCCCCCCCCCN=c1ccn(Cc2ccccc2)cc1
PBI (Streptococcus sobrinus [6]): Not bactericidal | PBI (Actinomyces viscosus [7]): Not bactericidal | MBC (Streptococcus sobrinus [5]): 240 µM (≈ 91.3 µg/mL)

CCCCCCCN=c1ccn(CCCCCC)cc1.Cl
PBI (Streptococcus sobrinus [1]): 12.8 | PBI (Actinomyces viscosus [2]): 6.4 | CC (Streptococcus sobrinus [3]): 2 | CC (Actinomyces viscosus [4]): 3 | MBC (Streptococcus sobrinus [5]): 1600 µM

Br.CCCCCCCCN=c1ccn(CC(CC)CCCC)cc1 (stereo unspecified)
PBI (Streptococcus sobrinus [1]): 12.5 | PBI (Actinomyces viscosus [2]): 12.5 | CC (Streptococcus sobrinus [3]): 2 | CC (Actinomyces viscosus [4]): 1.5 | MBC (Streptococcus sobrinus [5]): 1250 µM

Br.CCCCCCCCN=c1ccn(CCCCCCC)cc1
PBI (Streptococcus sobrinus [1]): 7.8 | PBI (Actinomyces viscosus [2]): 7.8 | CC (Streptococcus sobrinus [3]): 3.3 | CC (Actinomyces viscosus [4]): 2.5 | MBC (Streptococcus sobrinus [5]): 1300 µM

CCCCCCCCN=c1ccn(CCCCCCCC)cc1.Cl [PIRTENIDINE HYDROCHLORIDE]
PBI (Actinomyces viscosus [8]): 4.2 | PBI (Streptococcus sanguinis [9]): 5 | PBI (Streptococcus mitis [10]): 20 | PBI (Streptococcus mitis [11]): 5 | CC (Streptococcus sanguinis [12]): 3.2 | PBI (Streptococcus sanguinis [13]): 10 | PBI (Streptococcus sobrinus [14]): 2.8 | CC (Streptococcus mutans [15]): 18.3 | CC (Actinomyces naeslundii [16]): 6.9 | PBI (Actinomyces naeslundii [17]): 2.8 | CC (Actinomyces viscosus [18]): 4.6 | CC (Streptococcus sanguinis [19]): 6.4 | CC (Streptococcus mutans [20]): 18.3 | CC (Actinomyces naeslundii [21]): 13.7 | CC (Streptococcus mitis [22]): 1.6 | PBI (Streptococcus sobrinus [1]): 2.8 | PBI (Actinomyces viscosus [2]): 2.8 | PBI (Streptococcus sobrinus [23]): 2.8 | CC (Streptococcus sobrinus [3]): 9.1 | CC (Streptococcus mutans [24]): 18.3 | CC (Actinomyces naeslundii [25]): 13.7 | PBI (Streptococcus mutans [26]): 1.4 | CC (Streptococcus sobrinus [27]): 9.1 | CC (Actinomyces viscosus [4]): 6.9 | CC (Actinomyces viscosus [28]): 13.7 | PBI (Actinomyces viscosus [29]): 1.4 | PBI (Streptococcus mutans [30]): 1.4 | CC (Actinomyces viscosus [31]): 13.7 | PBI (Streptococcus mutans [32]): 1.4 | CC (Actinomyces naeslundii [33]): 13.7 | CC (Streptococcus mutans [34]): 18.3 | CC (Streptococcus mitis [35]): 6.4 | PBI (Actinomyces viscosus [36]): 2.8 | PBI (Actinomyces naeslundii [37]): 1.4 | PBI (Streptococcus mutans [38]): 1.4 | PBI (Actinomyces naeslundii [39]): 1.4 | PBI (Actinomyces naeslundii [40]): 1.4 | MBC (Streptococcus sobrinus [5]): 280 µM

Br.CCCCCCCCCN=c1ccn(CCCCCCC)cc1
PBI (Streptococcus sobrinus [1]): 10 | PBI (Actinomyces viscosus [2]): 10 | CC (Streptococcus sobrinus [3]): 2.5 | CC (Actinomyces viscosus [4]): 1.9 | MBC (Streptococcus sobrinus [5]): 1250 µM

Br.CCCCCCCCn1ccc(=NCCCCCCC)cc1
PBI (Streptococcus sobrinus [1]): 10.4 | PBI (Actinomyces viscosus [2]): 10.4 | CC (Streptococcus sobrinus [3]): 2.5 | CC (Actinomyces viscosus [4]): 1.8 | MBC (Streptococcus sobrinus [5]): 1300 µM

CCCCCCCCCN=c1ccn(CCCCCCCCC)cc1.Cl
PBI (Streptococcus sobrinus [1]): 10.4 | PBI (Actinomyces viscosus [2]): 5.2 | CC (Streptococcus sobrinus [3]): 2.5 | CC (Actinomyces viscosus [4]): 4 | MBC (Streptococcus sobrinus [5]): 2610 µM

Br.CCCCCCCCN=c1ccn(CCCCCC)cc1
PBI (Streptococcus sobrinus [1]): 10.8 | PBI (Actinomyces viscosus [2]): 13.5 | CC (Streptococcus sobrinus [3]): 2.4 | CC (Actinomyces viscosus [4]): 1.4 | MBC (Streptococcus sobrinus [5]): 1350 µM

CCCCCCCCCn1ccc(=NCCCCCCC)cc1.Cl
PBI (Streptococcus sobrinus [1]): 8.5 | PBI (Actinomyces viscosus [2]): 11.3 | CC (Streptococcus sobrinus [3]): 3 | CC (Actinomyces viscosus [4]): 1.7 | MBC (Streptococcus sobrinus [5]): 1410 µM
